In ChEMBL document CHEMBL1132286, “Design, synthesis, and dopamine receptor modulating activity of spiro bicyclic peptidomimetics of L-prolyl-L-leucyl-glycinamide” (J Med Chem, 1999):
Values joined by “and” are separate entries in the source; they are usually repeats but may differ in a detail not shown here. Equal values may be shown once. Peptide text beside a SMILES is read from it.

Assays:
[1] = biological target: T1, D(2) dopamine receptor (Homo sapiens, UniProt P14416); assay: Inhibitor constant of compound for high affinity component of [3H]spiroperidol/N-propylnorapomorphine binding to Dopamine receptor D2 in absence of Gpp(NH)p (pretreatment with 100 nM of compound)
T1 sequence (P14416 whole entry): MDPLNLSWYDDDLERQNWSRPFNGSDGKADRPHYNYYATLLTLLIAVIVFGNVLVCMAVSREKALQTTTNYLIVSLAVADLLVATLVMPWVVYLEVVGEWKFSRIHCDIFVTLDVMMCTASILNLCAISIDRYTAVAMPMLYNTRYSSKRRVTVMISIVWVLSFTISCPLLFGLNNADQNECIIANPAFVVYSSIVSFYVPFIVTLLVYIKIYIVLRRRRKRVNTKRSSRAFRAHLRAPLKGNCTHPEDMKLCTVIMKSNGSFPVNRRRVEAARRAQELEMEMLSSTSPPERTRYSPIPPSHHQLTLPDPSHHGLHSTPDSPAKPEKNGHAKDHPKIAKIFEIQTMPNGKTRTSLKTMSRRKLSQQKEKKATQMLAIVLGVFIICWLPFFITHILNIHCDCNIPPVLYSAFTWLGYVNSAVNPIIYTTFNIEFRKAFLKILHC
Summary of the method: (§1)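 D2 receptor binding: [3H]spiroperidol displaced by the agonist N-propylnorapomorphine, run without or with Gpp(NH)p (100 μM). The assay was done either with 100 nM test-compound pretreatment or untreated as its control. High- and low-affinity dissociation constants (KH, KL) and receptor fractions (RH, RL, RH/RL) are reported. Values are mean ± SEM of 3–4 separate experiments, each done in duplicate or triplicate.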

[2] = biological target: T1, D(2) dopamine receptor; assay: Inhibitor constant of compound for high affinity component of [3H]spiroperidol/N-propylnorapomorphine binding to Dopamine receptor D2 in presence of Gpp(NH)p; summary of the method: as §1
[3] = biological target: T1, D(2) dopamine receptor; assay: Inhibitor constant of compound for high affinity component of [3H]spiroperidol/N-propylnorapomorphine binding to Dopamine receptor D2 in presence of Gpp(NH)p (pretreatment with 100 nM of compound); summary of the method: as §1
[4] = biological target: T1, D(2) dopamine receptor; assay: Inhibitor constant of compound for low affinity component of [3H]spiroperidol/N-propylnorapomorphine binding to Dopamine receptor D2 in absence of Gpp(NH)p; summary of the method: as §1
[5] = biological target: T1, D(2) dopamine receptor; assay: Inhibitor constant of compound for low affinity component of [3H]spiroperidol/N-propylnorapomorphine binding to Dopamine receptor D2 in absence of Gpp(NH)p (pretreatment with 100 nM of compound); summary of the method: as §1
[6] = biological target: T1, D(2) dopamine receptor; assay: Inhibitor constant of compound for low affinity component of [3H]spiroperidol/N-propylnorapomorphine binding to Dopamine receptor D2 in presence of Gpp(NH)p; summary of the method: as §1
[7] = biological target: T1, D(2) dopamine receptor; assay: Percent of Dopamine receptor D2 in high affinity state for the compound in absence of Gpp(NH)p; summary of the method: as §1
[8] = biological target: T1, D(2) dopamine receptor; assay: Percent of Dopamine receptor D2 in high affinity state for the compound in absence of Gpp(NH)p (pretreatment with 100 nM of compound).; summary of the method: as §1
[9] = biological target: T1, D(2) dopamine receptor; assay: Percent of Dopamine receptor D2 in high affinity state for the compound in presence of Gpp(NH)p; summary of the method: as §1
[10] = biological target: T1, D(2) dopamine receptor; assay: Percent of Dopamine receptor D2 in high affinity state for the compound in presence of Gpp(NH)p (pretreatment with 100 nM of compound).; summary of the method: as §1
[11] = biological target: T1, D(2) dopamine receptor; assay: Percent of Dopamine receptor D2 in low affinity state for the compound in absence of Gpp(NH)p; summary of the method: as §1
[12] = biological target: T1, D(2) dopamine receptor; assay: Percent of Dopamine receptor D2 in low affinity state for the compound in absence of Gpp(NH)p (pretreatment with 100 nM of compound).; summary of the method: as §1
[13] = biological target: T1, D(2) dopamine receptor; assay: Percent of Dopamine receptor D2 in low affinity state for the compound in presence of Gpp(NH)p; summary of the method: as §1
[14] = biological target: T1, D(2) dopamine receptor; assay: Percent of Dopamine receptor D2 in low affinity state for the compound in presence of Gpp(NH)p (pretreatment with 100 nM of compound).; summary of the method: as §1
[15] = biological target: T1, D(2) dopamine receptor; assay: Inhibitor constant of compound for high affinity component of [3H]spiroperidol/N-propylnorapomorphine binding to Dopamine receptor D2 in absence of Gpp(NH)p; summary of the method: as §1
[16] = biological target: T1, D(2) dopamine receptor; assay: Ratio of the high affinity state over low affinity state of dopamine D2 receptor in the absence of Gpp(NH)p.; summary of the method: as §1
[17] = biological target: T1, D(2) dopamine receptor; assay: Ratio of the high affinity state over low affinity state of dopamine D2 receptor in the absence of Gpp(NH)p. (pretreatment with 100 nM of compound).; summary of the method: as §1
[18] = biological target: T1, D(2) dopamine receptor; assay: Ratio of the high affinity state over low affinity state of dopamine D2 receptor in the presence of Gpp(NH)p.; summary of the method: as §1
[19] = biological target: T1, D(2) dopamine receptor; assay: Ratio of the high affinity state over low affinity state of dopamine D2 receptor in the presence of Gpp(NH)p. (pretreatment with 100 nM of compound).; summary of the method: as §1
[20] = test system: Rattus norvegicus; assay: Percent increase in apomorphine induced rotational behavior in the 6-hydroxydopamine lesioned rat model of hemiparkinsonism by 0.001 mg/Kg of compound given intraperitoneally; type: functional
Summary of the method: (§2)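 Rats with a unilateral 6-hydroxydopamine lesion of the substantia nigra received the test compound ip (0.00001–1 mg/kg) together with apomorphine (0.25 mg/kg, ip), n = 4. Contralateral rotations were counted over 10 min and expressed as percent change from the control rotational response, mean ± SEM.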

[21] = test system: Rattus norvegicus; assay: Percent increase in apomorphine induced rotational behavior in the 6-hydroxydopamine lesioned rat model of hemiparkinsonism by 0.01 mg/Kg of compound given intraperitoneally; type: functional; summary of the method: as §2

SMILES	Ki [1] [nM]	Ki [2] [nM]	Ki [3] [nM]	Ki [4] [nM]	Ki [5] [nM]	Ki [6]	RH [7] [%]	RH [8] [%]	RH [9] [%]	RH [10] [%]	RL [11] [%]	RL [12] [%]	RL [13] [%]	RL [14] [%]	Ki [15] [nM]	RH/RL [16]	RH/RL [17]	RH/RL [18]	RH/RL [19]	also measured
CC(C)C[C@H](NC(=O)[C@@H]1CCCN1)C(=O)NCC(N)=O (H-Pro-Leu-Gly-NH2)	0.04	0.13	0.06	73.2	60.1	60 nM and 78 nM	49	61	19	32	51	41	82	72	0.09	0.96	1.48	0.23	0.44	–
NC(=O)[C@H]1CS[C@@H]2CC[C@]3(CCCN3C(=O)[C@@H]3CCCN3)C(=O)N12	0.05	0.196	0.09	190	188	260 nM and 211 nM	53	68	17	55	47	32	83	45	0.067	1.13	2.12	0.2	1.22	Activity [20]: 88%
NC(=O)C1CCS[C@@H]2C[C@]3(CCCN3C(=O)[C@@H]3CCCN3)C(=O)N12 (some centres undefined)	0.031	0.122	0.064	196	168	246 nM and 202 nM	52	64	15	53	48	36	85	47	0.071	1.08	1.77	0.17	1.12	Activity [21]: 95%
